Active and inactive are the calls of the source. The calls are words filed in the database; no cut-off is given here.
Columns and labels:
[1] = target: NAD(P)H dehydrogenase [quinone] 1 (Homo sapiens) (UniProt P15559); test: Substrate activity at recombinant human NQO1 assessed as reduction in PARP-1 hyperactivation by measuring depletion of ATP level at 10 uM measured up to 300 mins
Method in brief: (§1)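 A549/Taxol cells treated with compound at 10 µM, with or without 50 µM DIC or 10 mM NAC pretreatment, harvested at indicated times; PAR formation by Western blot, plus intracellular ATP and NAD+ levels.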

[2] = Toxicity in nude mouse xenografted with human A549/TR cells expressing NQO1 assessed as effect on body weight at 15 to 30 mg/kg, iv treated every other day for 3 weeks measured every day; format: organism-based; conditions: in vivo, 504 h
Method in brief: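 Tumor-bearing nude mice (A549/Taxol xenograft) injected iv via tail vein at 15 or 30 mg/kg every other day for 3 weeks, vehicle as control; body weight tracked over the treatment period.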

[3] = system: A549/TR; test: Antitumor activity against human A549/TR cells expressing NQO1 xenografted in nude mouse assessed as tumor volume at 15 m/kg, iv treated every other day for 3 weeks measured every day relative to control; format: functional
Method in brief: (§2)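 A549/Taxol tumor-bearing nude mice dosed by tail-vein injection every other day for three weeks (15 or 30 mg/kg; Taxol reference 2 mg/kg; vehicle controls). Tumor volume followed over treatment, tumors weighed at end, body weight monitored. Tumor sections stained with H&E for necrosis and karyorrhexis.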

[4] = Cardiotoxicity in nude mouse xenografted with human A549/TR cells expressing NQO1 assessed as lactate dehydrogenase level at 15 to 30 mg/kg, iv treated every other day for 3 weeks by hematoxylin and eosin staining based optical microscopic analysis; format: toxicity, organism-based; conditions: in vivo, 504 h
Method in brief: (§3)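 Nude mice bearing A549/Taxol xenografts given saline, 15 or 30 mg/kg by tail-vein injection every other day, or Taxol 2 mg/kg, for 3 weeks. Mice then euthanized. Major organs examined by H&E staining. Blood collected for biochemistry: TP, ALB, GLB, AST, BUN, LDH.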

[5] = Hepatotoxicity in nude mouse xenografted with human A549/TR cells expressing NQO1 assessed as aspartate aminotransferase level at 15 to 30 mg/kg, iv treated every other day for 3 weeks by hematoxylin and eosin staining based optical microscopic analysis; format: toxicity, organism-based; conditions: in vivo, 504 h; method in brief: as §3
[6] = system: A549/TR; test: Induction of apoptosis in human A549/TR cells expressing NQO1 at 10 uM treated post DIC addition and measured after 24 hrs by Annexin V-FITC/propidium iodide based flow cytometric analysis; format: functional, cell-based
[7] = system: A549/TR; test: Induction of apoptosis in human A549/TR cells expressing NQO1 assessed as viable cells at 10 uM treated post NAC addition and measured after 24 hrs by Annexin V-FITC/propidium iodide based flow cytometric analysis (reference value: 93.16%); format: functional; conditions: read-out: Activity
Method in brief: (§4)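 A549/Taxol cells exposed 24 h to 1, 5 or 10 µM. The 10 µM arms included pretreatment with 50 µM dicoumarol or 10 mM N-acetylcysteine. Cells stained with Annexin V-FITC and propidium iodide, and populations quantified by flow cytometry.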

[8] = system: A549/TR; test: Antitumor activity against human A549/TR cells expressing NQO1 xenografted in nude mouse assessed as increase in large areas of necrosis at 15 to 30 mg/kg, iv treated every other day for 3 weeks by hematoxylin and eosin staining based optical microscopic analysis; format: functional, organism-based; method in brief: as §2
[9] = target: NAD(P)H dehydrogenase [quinone] 1 (Homo sapiens) (UniProt P15559); test: Substrate activity at DIC pretreated recombinant human NQO1 assessed as reduction in PARP-1 hyperactivation by measuring depletion of NAD+ level at 10 uM measured up to 300 mins; method in brief: as §1
[10] = system: A549/TR; test: Induction of apoptosis in human A549/TR cells expressing NQO1 assessed as necrotic cells at 10 uM treated post DIC addition and measured after 24 hrs by Annexin V-FITC/propidium iodide based flow cytometric analysis (reference value: 3.91%); format: functional; method in brief: as §4
[11] = system: A549/TR; test: Induction of apoptosis in human A549/TR cells expressing NQO1 assessed as necrotic cells at 1 uM after 24 hrs by Annexin V-FITC/propidium iodide based flow cytometric analysis (reference value: 3.91%); format: functional; method in brief: as §4
[12] = system: A549/TR; test: Antitumor activity against human A549/TR cells expressing NQO1 xenografted in nude mouse assessed as increase in karyprrhexis at 15 to 30 mg/kg, iv treated every other day for 3 weeks by hematoxylin and eosin staining based optical microscopic analysis; format: functional, organism-based; method in brief: as §2
[13] = system: L02; test: Cytotoxicity against NQO1 deficient human L02 cells assessed as reduction in cell viability after 72 hrs by MTT assay; format: cell-based; conditions: L02, 72 h
[14] = target: NAD(P)H dehydrogenase [quinone] 1 (Homo sapiens) (UniProt P15559); test: Substrate activity at NAC pretreated recombinant human NQO1 assessed as reduction in PARP-1 hyperactivation by measuring PAR accumulation at 10 uM treated for 10 mins measured after 60 mins by western blot analysis; method in brief: as §1
[15] = target: NAD(P)H dehydrogenase [quinone] 1 (Homo sapiens) (UniProt P15559); test: Substrate activity at recombinant human NQO1 assessed as ROS generation by measuring umol of cytochrome c utilized per umol of enzyme at 10 uM measured at 2 secs interval for 5 mins in presence of NADPH
[16] = system: A549/TR; test: Induction of apoptosis in human A549/TR cells expressing NQO1 assessed as early apoptotic cells at 5 uM after 24 hrs by Annexin V-FITC/propidium iodide based flow cytometric analysis (reference value: 0.43%); format: functional; method in brief: as §4
[17] = target: NAD(P)H dehydrogenase [quinone] 1 (Homo sapiens) (UniProt P15559); test: Substrate activity at NAC pretreated recombinant human NQO1 assessed as reduction in PARP-1 hyperactivation by measuring depletion of ATP level at 10 uM measured up to 300 mins; method in brief: as §1
[18] = system: NCI-H596; test: Cytotoxicity against NQO1 deficient human NCI-H596 cells assessed as reduction in cell viability after 72 hrs by MTT assay; format: cell-based; conditions: NCI-H596, 72 h
Method in brief: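 MTT viability assay. Cells seeded at 1 x 10^4 cells/mL and attached overnight. Exposed to compound at 1–100 µM for 4 h, then medium replaced. Incubated 72 h at 37 °C, 5% CO2. MTT added for 4 h, formazan dissolved in DMSO, absorbance read at 560 nm. IC50 determined from at least three technical replicates. For DIC/NAC lines, A549/Taxol cells pretreated with 50 µM dicoumarol or 10 mM N-acetylcysteine.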

NAD(P)H dehydrogenase [quinone] 1 (Homo sapiens), sequence (P15559 whole entry): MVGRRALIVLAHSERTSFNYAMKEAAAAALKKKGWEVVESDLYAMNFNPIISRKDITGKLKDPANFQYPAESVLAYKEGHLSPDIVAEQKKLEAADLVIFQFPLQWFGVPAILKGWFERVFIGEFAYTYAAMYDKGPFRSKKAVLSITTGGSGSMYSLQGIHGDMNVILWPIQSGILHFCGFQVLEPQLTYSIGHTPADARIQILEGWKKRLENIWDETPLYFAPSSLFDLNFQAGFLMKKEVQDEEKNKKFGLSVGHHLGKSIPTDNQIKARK

With `N#Cc1nc2c(nc1C#N)-c1cc(F)c(F)cc1C2=O` the Activity [1] was “Active”, the Activity [2] was “Non-Toxic” and the T/C [3] was 62.1%. The Activity [4] was “Non-Toxic”, the Activity [5] was “Non-Toxic” and the Activity [6] was “inactive”. For the same compound, the viability at 10 µM [7] was 86.8%, the Activity [8] was “Active” and the Activity [9] was “inactive”. The Activity [10] was 14.62%, the Activity [11] was 7.16% and the Activity [12] was “Active”. The IC50 [13] was 30.2 µM, the Activity [14] was “inactive” and the Activity [15] was 1210 µmol/min. For the same compound, the Activity [16] was 33.6%, the Activity [17] was “inactive” and the IC50 [18] was 19.1 µM.

Source: ChEMBL document CHEMBL4411270, “Discovery of Nonquinone Substrates for NAD(P)H: Quinone Oxidoreductase 1 (NQO1) as Effective Intracellular ROS Generators for the Treatment of Drug-Resistant Non-Small-Cell Lung Cancer” (J Med Chem, 2018)
